Source: ChEMBL document CHEMBL1153950, “The synthesis and biological evaluation of some caffeic acid amide derivatives: E-2-cyano-(3-substituted phenyl)acrylamides” (Bioorg Med Chem Lett, 2009)
Converted amounts (≈) assume the structure as drawn.

How the values were obtained:
Bel-7402 = assay: Antitumor activity against human Bel7402 cells by MTT assay; assay type: functional, cell-based
Summary of the method: (§1)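 Screened in vitro by MTT assay on human gastric carcinoma BGC-823, nasopharyngeal carcinoma KB and hepatoma BEL-7402 cell lines; cis-diamminedichloroplatinum (DDP) served as positive control.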

[1] = target: Acetylcholinesterase (Homo sapiens) (UniProt P22303); assay: Inhibition of acetylcholinesterase at 25 uM
Sequence of Acetylcholinesterase (Homo sapiens) (P22303 whole entry): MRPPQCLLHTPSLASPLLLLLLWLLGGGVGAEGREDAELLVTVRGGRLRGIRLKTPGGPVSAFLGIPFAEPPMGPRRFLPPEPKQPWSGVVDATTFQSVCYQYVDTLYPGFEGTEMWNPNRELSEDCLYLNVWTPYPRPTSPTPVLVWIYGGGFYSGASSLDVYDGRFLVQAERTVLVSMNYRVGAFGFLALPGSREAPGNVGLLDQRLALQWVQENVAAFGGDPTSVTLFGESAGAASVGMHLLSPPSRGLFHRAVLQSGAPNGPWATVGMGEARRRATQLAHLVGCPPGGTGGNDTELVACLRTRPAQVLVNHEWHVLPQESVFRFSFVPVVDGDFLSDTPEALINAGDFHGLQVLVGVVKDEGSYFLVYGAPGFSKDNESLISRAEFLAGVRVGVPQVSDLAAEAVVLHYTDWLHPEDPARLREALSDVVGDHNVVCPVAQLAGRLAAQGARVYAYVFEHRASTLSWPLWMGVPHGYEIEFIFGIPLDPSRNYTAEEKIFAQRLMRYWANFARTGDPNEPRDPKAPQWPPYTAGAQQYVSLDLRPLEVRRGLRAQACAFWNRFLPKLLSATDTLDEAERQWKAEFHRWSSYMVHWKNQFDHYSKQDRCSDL

KB = assay: Antitumor activity against human KB cells by MTT assay; assay type: functional, cell-based; summary of the method: as §1
BGC-823 = assay: Antitumor activity against human BGC823 cells by MTT assay; assay type: functional, cell-based; summary of the method: as §1

COc1c(O)ccc(/C=C(\C#N)C(=O)Nc2cccc(Cl)c2)c1[N+](=O)[O-]
IC50 (Bel-7402): 65.3 µg/mL (≈ 175 µM)
inhibition [1]: 2.19%
IC50 (KB): > 100 µg/mL
IC50 (BGC-823): > 100 µg/mL

N#C/C(=C\c1cc(O)c(O)c([N+](=O)[O-])c1)C(=O)N1CCCCC1
IC50 (Bel-7402): > 100 µg/mL
inhibition [1]: 0.27%
IC50 (KB): > 100 µg/mL
IC50 (BGC-823): > 100 µg/mL

N#C/C(=C\c1cc(O)c(O)c([N+](=O)[O-])c1)C(=O)Nc1ccccc1Cl
IC50 (Bel-7402): 24 µg/mL (≈ 66.7 µM)
inhibition [1]: 0.95%
IC50 (KB): 37.4 µg/mL (≈ 104 µM)
IC50 (BGC-823): 10.5 µg/mL (≈ 29.2 µM)

COc1cc(/C=C(\C#N)C(=O)Nc2cccc(Cl)c2)cc([N+](=O)[O-])c1O
IC50 (Bel-7402): 21.1 µg/mL (≈ 56.5 µM)
inhibition [1]: 1.64%
IC50 (KB): 56.6 µg/mL (≈ 151 µM)
IC50 (BGC-823): 26.1 µg/mL (≈ 69.8 µM)

N#C/C(=C\c1cc(O)c(O)c([N+](=O)[O-])c1)C(=O)N(c1ccccc1)c1ccccc1
IC50 (Bel-7402): 56.2 µg/mL (≈ 140 µM)
inhibition [1]: 7.38%
IC50 (KB): 104 µg/mL (≈ 259 µM)
IC50 (BGC-823): > 100 µg/mL

Cc1cccc(NC(=O)/C(C#N)=C/c2cc(O)c(O)c([N+](=O)[O-])c2)c1
inhibition [1]: 2.73%
IC50 (BGC-823): 5.6 µg/mL (≈ 16.5 µM)

N#C/C(=C\c1cc(O)c(O)c([N+](=O)[O-])c1)C(=O)N1CCOCC1
IC50 (Bel-7402): > 100 µg/mL
inhibition [1]: 3%
IC50 (KB): > 100 µg/mL
IC50 (BGC-823): > 100 µg/mL

N#C/C(=C\c1cc(O)c(O)c([N+](=O)[O-])c1)C(=O)Nc1cccc(Cl)c1
IC50 (Bel-7402): 40.1 µg/mL (≈ 111 µM)
inhibition [1]: 4.37%
IC50 (KB): 72.7 µg/mL (≈ 202 µM)
IC50 (BGC-823): > 100 µg/mL

N#C/C(=C\c1cc(O)c(O)c([N+](=O)[O-])c1)C(N)=O
IC50 (Bel-7402): > 100 µg/mL
inhibition [1]: 1.09%
IC50 (KB): > 100 µg/mL
IC50 (BGC-823): > 100 µg/mL

COc1ccc(NC(=O)/C(C#N)=C/c2cc(O)c(O)c([N+](=O)[O-])c2)cc1
IC50 (Bel-7402): > 100 µg/mL
inhibition [1]: 4.64%
IC50 (KB): 29.2 µg/mL (≈ 82.2 µM)
IC50 (BGC-823): 45.4 µg/mL (≈ 128 µM)
